# Counter-ions that a name gives are not always drawn.
# What was measured:
# Water solubility = assay type: physicochemical
# human TLR2 = human TLR2 (Homo sapiens, UniProt O60603); assay: TLR2-specific NF-κB induction reporter gene assay; assay type: cell-based; conditions: for TLR2-agonistic activity (in words): TLR2-specific reporter gene assay
# Summary of the method: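 HEK-Blue reporter cells carry stably expressed secreted alkaline phosphatase under NF-κB promoters, inducible by TLR2 agonists. Cells were seeded at ~10⁵ cells/mL and grown to confluency, then stimulated for 12 h with serially diluted test compound. Supernatant sAP was read spectrophotometrically at 620 nm using an alkaline phosphatase-specific chromogen in the detection medium. Samples were run in quadruplicate, reported as means with standard deviations.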
# rabbit = rabbit models; cited from earlier work
# human blood = conditions: ex vivo human blood models; cited from earlier work
# [1] = tested on: murine models of immunization; conditions: cited from earlier work
# human TLR2, sequence (O60603 21-784): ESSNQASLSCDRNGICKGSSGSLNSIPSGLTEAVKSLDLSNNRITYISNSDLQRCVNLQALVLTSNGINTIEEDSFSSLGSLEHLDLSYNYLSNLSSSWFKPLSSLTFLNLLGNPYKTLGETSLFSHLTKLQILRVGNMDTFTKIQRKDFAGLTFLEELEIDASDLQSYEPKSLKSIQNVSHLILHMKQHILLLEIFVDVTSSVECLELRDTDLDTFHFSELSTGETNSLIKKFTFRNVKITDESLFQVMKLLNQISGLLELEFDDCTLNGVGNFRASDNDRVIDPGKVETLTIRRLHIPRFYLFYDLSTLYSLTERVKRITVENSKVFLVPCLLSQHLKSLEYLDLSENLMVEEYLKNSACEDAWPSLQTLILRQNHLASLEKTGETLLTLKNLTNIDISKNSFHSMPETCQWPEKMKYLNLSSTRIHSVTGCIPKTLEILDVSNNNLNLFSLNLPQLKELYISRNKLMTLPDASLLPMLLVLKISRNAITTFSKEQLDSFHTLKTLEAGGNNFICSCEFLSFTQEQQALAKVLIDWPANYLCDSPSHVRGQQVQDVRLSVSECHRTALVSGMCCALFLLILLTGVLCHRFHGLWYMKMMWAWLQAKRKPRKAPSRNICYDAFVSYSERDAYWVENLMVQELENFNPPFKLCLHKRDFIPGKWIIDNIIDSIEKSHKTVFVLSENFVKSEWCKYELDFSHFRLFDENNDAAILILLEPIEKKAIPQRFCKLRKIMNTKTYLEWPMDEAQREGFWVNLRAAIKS
# human TLR2, sequence (Q9Y2C9 32-796 partner): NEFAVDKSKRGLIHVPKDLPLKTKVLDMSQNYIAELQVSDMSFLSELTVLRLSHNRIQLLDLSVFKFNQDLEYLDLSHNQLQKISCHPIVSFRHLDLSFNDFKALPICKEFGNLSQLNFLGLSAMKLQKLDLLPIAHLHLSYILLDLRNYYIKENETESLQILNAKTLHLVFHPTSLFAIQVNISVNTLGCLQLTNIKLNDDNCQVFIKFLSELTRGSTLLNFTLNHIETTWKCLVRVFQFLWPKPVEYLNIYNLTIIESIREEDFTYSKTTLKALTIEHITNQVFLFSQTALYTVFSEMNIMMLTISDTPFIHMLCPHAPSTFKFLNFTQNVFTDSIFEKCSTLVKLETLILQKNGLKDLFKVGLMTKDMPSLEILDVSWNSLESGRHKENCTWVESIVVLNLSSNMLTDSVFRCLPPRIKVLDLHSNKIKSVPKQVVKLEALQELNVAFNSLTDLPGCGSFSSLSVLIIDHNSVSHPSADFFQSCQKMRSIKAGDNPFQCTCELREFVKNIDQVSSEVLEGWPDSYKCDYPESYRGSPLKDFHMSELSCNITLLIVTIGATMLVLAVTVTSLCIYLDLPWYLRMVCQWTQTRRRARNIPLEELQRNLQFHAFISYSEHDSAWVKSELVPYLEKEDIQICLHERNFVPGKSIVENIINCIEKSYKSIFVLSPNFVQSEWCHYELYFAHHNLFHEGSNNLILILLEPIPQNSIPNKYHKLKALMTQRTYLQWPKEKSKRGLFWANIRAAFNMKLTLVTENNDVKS
TLR2-agonistic activity (in words) (human TLR2),SMILES,other results
highly active,CCCCCCCCCCCCCCCC(=O)OC[C@H](CSC[C@H](N)C(=O)NCC(=O)OC(C)C)OC(=O)CCCCCCCCCCCCCCC [Compound 7],Water solubility (Water solubility): not water-soluble
highly active,CCCCC/C=C\C/C=C\CCCCCCCC(=O)OC[C@H](CSC[C@H](N)C(=O)NCC(=O)OC(C)C)OC(=O)CCCCCCC/C=C\C/C=C\CCCCC [Compound 8],Water solubility (Water solubility): not water-soluble
highly active,CC/C=C\C/C=C\C/C=C\CCCCCCCC(=O)OC[C@H](CSC[C@H](N)C(=O)NCC(=O)OC(C)C)OC(=O)CCCCCCC/C=C\C/C=C\C/C=C\CC [Compound 9],Water solubility (Water solubility): not water-soluble
virtually inactive,CCCCCCCCCCCCCCCC(=O)OC[C@H](CSC[C@H](NC(=O)CC[C@H](N)C(=O)O)C(=O)NCC(=O)OC(C)C)OC(=O)CCCCCCCCCCCCCCC [Compound 11],
inactive,CCOCCOCCOCCCNCC(=O)OC[C@H](CSC[C@H](N)C(=O)N[C@@H](CO)C(=O)O)OC(=O)CNCCCOCCOCCOCC [Compound 24],
unexpectedly active,CCCCCCCCCCCCCCCC(=O)OC[C@@H](O)CSC[C@H](N)C(=O)N[C@@H](CO)C(=O)O [Compound 35],
unexpectedly active,CCCCCCCCCCCCCCCC(=O)O[C@H](CO)CSC[C@H](N)C(=O)N[C@@H](CO)C(=O)O [Compound 38],
completely inactive,"CCCCCCCCCCCCCCCC(=O)OCCCSC[C@H](N)C(=O)N[C@@H](CO)C(=O)OC [Compound 47, 3-(((R)-2-amino-3-(((S)-3-hydroxy-1-methoxy-1-oxopropan-2-yl)amino)-3-oxopropyl)thio)propyl palmitate, trifluoroacetate]",
virtually bereft of activity,"CCCCCCCCCCCCCCCCOC(=O)CSC[C@H](N)C(=O)N[C@@H](CO)C(=O)OC [Compound 50, (S)-methyl 2-((R)-2-amino-3-((2-(hexadecyloxy)-2-oxoethyl)thio)propanamido)-3-hydroxypropanoate, trifluoroacetate]",
virtually bereft of activity,"CCCCCCCCCCCCCCCCOC(=O)CCSC[C@H](N)C(=O)N[C@@H](CO)C(=O)OC [Compound 53, (S)-methyl 2-((R)-2-amino-3-((3-(hexadecyloxy)-3-oxopropyl)thio)propanamido)-3-hydroxypropanoate, trifluoroacetate]",
inactive,CCCCCCCCCCCCCCCC(=O)OC[C@H](CSCCC(=O)N[C@@H](CO)C(=O)OC)OC(=O)CCCCCCCCCCCCCCC [Compound 74],

# The next lines start with the molecule.
SMILES,TLR2-agonistic activity (in words) (human TLR2),other results
CCCCCCCCCCCC(=O)OC[C@H](CSC[C@H](N)C(=O)N[C@@H](CO)C(=O)O)OC(=O)CCCCCCCCCCC [Compound 17],lower in activity than the parent PAM2CS compound,
CCCCCCCCCCCCCC(=O)OC[C@H](CSC[C@H](N)C(=O)N[C@@H](CO)C(=O)O)OC(=O)CCCCCCCCCCCCC [Compound 18],lower in activity than the parent PAM2CS compound,
CCCCCCCCCCCCCCCCCC(=O)OC[C@H](CSC[C@H](N)C(=O)N[C@@H](CO)C(=O)O)OC(=O)CCCCCCCCCCCCCCCCC [Compound 19],lower in activity than the parent PAM2CS compound,
"CCCCCCCCCCCCCCCC(=O)OCCSC[C@H](N)C(=O)N[C@@H](CO)C(=O)OC [Compound 44, 2-(((R)-2-amino-3-(((S)-3-hydroxy-1-methoxy-1-oxopropan-2-yl)amino)-3-oxopropyl)thio)ethyl palmitate, trifluoroacetate]",quite active,Water solubility (Water solubility): water-soluble; EC50 (human TLR2): 5.45 nM
CCCCCCCCCCCCCCCC(=O)OC[C@H](CSC(C)(C)[C@@H](N)C(=O)N[C@@H](CO)C(=O)OC)OC(=O)CCCCCCCCCCCCCCC [Compound 59],inactive,
CCCCCCCCCCCCCCCC(=O)OC[C@H](CSC(C)(C)[C@H](N)C(=O)N[C@@H](CO)C(=O)O)OC(=O)CCCCCCCCCCCCCCC [Compound 64],inactive,
CCCCCCCCCCCCCCCC(=O)OC[C@H](CSCC[C@H](N)C(=O)N[C@@H](CO)C(=O)O)OC(=O)CCCCCCCCCCCCCCC [Compound 69],inactive,
"CCCCCCCCCCCCCCCC(=O)OCC(CSC[C@H](N)C(=O)N[C@@H](CO)C(=O)O)OC(=O)CCCCCCCCCCCCCCC (stereo partly drawn) [PAM2CS, S-[2,3-bis(palmitoyloxy)-(2RS)-propyl]-R-cysteinyl-S-serine]",,Local reactogenicity and pyrogenicity (rabbit): devoid; Pro-inflammatory activity (human blood): devoid of any detectable pro-inflammatory activity; Adjuvanticity [1]: potently adjuvantic
